The entries come from a sample that favours hits as a whole.
UPR CHOP act: activators of apoptotic CHOP UPR arm, primary screen, cell-based, CHO-CHOP luciferase reporter, luminescence, uHTS | UPR activation; percent of tunicamycin response over DMSO baseline | 330,000 compounds, 0.34% hits | activation, % at 10 µM;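 active = at 10 µM dose, activation of 40% or more, normalized to positive control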
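Test system: CHO-CHOP cells, stable luciferase reporter of PERK-eIF2a-CHOP signalling | Quantity: 500 CHO-CHOP cells per well | Buffer or medium: F12 plus 10% serum | Compound dosing: 10 µM single point, 0.5% DMSO | Schedule: 6 h compound treatment, 37 °C | Signal: Luciferase luminescence | Control set: Tunicamycin high control, DMSO low control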
Jurkat NFkB inh: inhibitors of induced NF-kB luciferase reporter, primary screen, TCR NF-kB activation inhibitor project, cell-based, luminescence, uHTS | AID 435003, 2010 | inhibition, % at 4 µM | Jurkat, PMA/ionomycin-induced NF-kB luciferase reporter | 330,000 compounds, 0.53% hits; in the data active = inhibition above about 50%
CHOP inhibitor: inhibitors of CHOP promoter induction, primary screen, cell-based, unfolded protein response, luciferase reporter; CHO-K1 CHOP-promoter luciferase, tunicamycin-induced, 15-18 h; inhibition, % at 10 µM; 220,000 compounds, 3.8% hits; AID 2732, 2010;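 active = compounds that reduced the stress-induced luciferase reporter signal by more than about 70% of percent inhibition, limit read from the data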
UPR XBP1 act: activators of adaptive XBP1 UPR arm, primary screen, cell-based, CHO-XBP1 luciferase reporter, luminescence, uHTS; IRE1-XBP1 UPR activation; percent of tunicamycin response, DMSO as zero; activation, % at 20 µM; 330,000 compounds, 0.33% hits; AID 463104, 2010;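 active = versus positive control, 20 µM dose yields 30% or more activation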
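assay system = CHO-XBP1 luciferase reporter cells | amount = 1000 cells/well | buffer or medium = F12 plus 10% FBS | compound dosing = single point, 20 µM final compound, 1% DMSO | incubation = 16-18 h cell attachment at 37 °C, then 6 h compound exposure | detection = Steady-Glo luminescence read | controls = tunicamycin 10 µg/mL and vehicle-only wells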
697 NFkB inh: inhibitors of PMA/ionomycin-induced NF-kB reporter, 697 cells, primary screen, B-cell NF-kB inhibitor project, cell-based, luminescence, uHTS; 697 B-cell NF-kB luciferase reporter, 16 h; inhibition, % at 4 µM; 330,000 compounds, 0.33% hits; AID 435022, 2010; in the data active = inhibition above about 35%
697 NFkB conf: PMA/ionomycin-induced NF-kB reporter inhibitors, 697 retest, confirmation, B-cell NF-kB inhibitor project, cell-based, luminescence, single concentration. shares compounds with 697 NFkB inh. 697 B-cell NF-kB luciferase, 16 h. inhibition, % at 4 µM. 2,000 compounds, 35% hits; in the data active = inhibition mostly above about 28%, no sharp cut-off; inactive = mostly below about 22%
Each line names hits and unclear results; the compound was inactive in the other large screens (follow-up assays come after a bar, where shown); ! = not active in a repeat.

O=C(Nc1ccccc1C(=O)Nc1nnc(C(F)(F)F)s1)c1ccccc1	CHOP inhibitor 88, 697 NFkB inh 96 | 697 NFkB conf 94
NC(=O)CCCn1c(C(=O)c2ccc(Cl)cc2)c2ccc([N+](=O)[O-])cc2[n+]1[O-]	none (no result: CHOP inhibitor)
O=C1c2ccccc2NC(c2c(Cl)cccc2Cl)N1Cc1ccccc1 (centres undefined)	none
CC(=O)N1CCc2cc(N=NC3=C(O)CC(C)(C)CC3=O)ccc21	none
COc1cc(Cl)ccc1OCc1cc(C(=O)NC(C)Cc2cccnc2)no1 (centres undefined)	none (no result: CHOP inhibitor)
COc1ccc(-c2nc3ccccc3n2Cc2ccc(C)cc2)cc1	none
Cn1nnnc1Sc1ncnc2scc(Br)c12	697 NFkB inh 37 (no result: CHOP inhibitor) | 697 NFkB conf 60
Cc1ccc(C(=O)NC(=S)Nc2ccc(NC(=O)c3cccc(Cl)c3)cc2)cc1	none | 697 NFkB conf inactive
CC(C)COc1cccc(-c2cc(C(=O)N/N=C/c3ccncc3)c3ccccc3n2)c1	none (no result: CHOP inhibitor) | 697 NFkB conf inactive
CCOCCCNC(=S)N1CCC(C(=O)c2ccc3c(c2)OCCO3)CC1	697 NFkB inh 101.4 | 697 NFkB conf inactive
Clc1cccc(-c2cc3nc4c(c(NCc5ccco5)n3n2)CCCC4)c1	none | 697 NFkB conf inactive
CCc1cc(C(=O)N2CCCC(C(=O)c3ccc(Oc4ccccc4)cc3)C2)n(C)n1 (centres undefined)	none (no result: CHOP inhibitor)
CC(C)c1nc2oc3c(NCC4CCCO4)ncnc3c2c2c1CCC2 (centres undefined)	697 NFkB inh 42 | 697 NFkB conf inactive
Cc1ccc2nc(NC(=O)c3ccc(Br)o3)sc2c1	none (no result: CHOP inhibitor) | 697 NFkB conf inactive
Oc1ccccc1C=Nc1ccccc1-c1nc2ccccc2[nH]1	none | 697 NFkB conf inactive
CCC(C(=O)Nc1cc(Cl)c(OC)cc1OC)c1ccccc1 (centres undefined)	none
Cc1ccc2nc(NC(=O)c3ccco3)sc2c1	none | 697 NFkB conf inactive
O=C(N/N=C\c1ccc(F)cc1)c1ccc(Cn2cc(Br)c([N+](=O)[O-])n2)o1	697 NFkB inh 37 | 697 NFkB conf inactive
O=[N+]([O-])c1ccc(/C=C/c2ccc3ccccc3n2)cc1	none | 697 NFkB conf inactive
CCn1c(=O)cc(SCC(=O)N2CCN(C3CCCCC3)CC2)c2ccccc21	697 NFkB inh 48 | 697 NFkB conf inactive
COC(=O)C1=C(C)N(c2ccc(Cl)cc2)/C(=C/c2ccc(O)cc2)C1=O	697 NFkB inh 35.7 | 697 NFkB conf inactive
O=C(/C=C/CCc1ccc2c(c1)OCO2)N1CCCCC1	none (no result: CHOP inhibitor)
C=C(C)Cn1cnc2c(oc3nc4c(cc32)CCCC4)c1=O	none
O=S(=O)(NCc1ccc2c(c1)OCO2)c1cccc(F)c1	none (no result: CHOP inhibitor)
O=C(N/N=C/c1ccncc1)c1cccc(S(=O)(=O)Nc2ccc(Cl)cc2)c1	none
C=CCn1c(SCC(=O)N2c3ccccc3Sc3ccccc32)nnc1-c1ccco1	none
CCn1c(=O)cc(SCC(=O)N2CCOCC2)c2ccccc21	697 NFkB inh 42 | 697 NFkB conf 45
O=C(CN1CCN(Cc2ccc(F)cc2)CC1)NCc1ccccc1	none (no result: CHOP inhibitor)
NC(=O)c1sc2nc(-c3ccccc3)ccc2c1N	none (no result: CHOP inhibitor)
CC(C)c1ccc(/C=C2\SC(=S)N(CCC(=O)N3CCCCC3CCO)C2=O)cc1 (centres undefined)	697 NFkB inh 70 (no result: CHOP inhibitor) | 697 NFkB conf 71
CNC(=O)C(=O)NCCN1CCN(C(=O)c2ccc([N+](=O)[O-])cc2)CC1	697 NFkB inh 35 | 697 NFkB conf inactive
CSCCC(NC(=O)c1ccccc1Cl)C(=O)OCC(=O)N1CCCC1=O (centres undefined)	none (no result: CHOP inhibitor)
Cc1ccc(C(=O)COC(=O)COc2ccccc2[N+](=O)[O-])s1	none (no result: CHOP inhibitor)
O=[N+]([O-])c1ccccc1N/N=C/c1cccc(O)c1O	CHOP inhibitor 71 | 697 NFkB conf inactive
O=C(COc1ccc(S(=O)(=O)N2CCCC2)cc1)NCc1ccccn1	none (no result: CHOP inhibitor)
COC(=O)c1ccccc1NC(=O)c1ccc(-c2ccc(Br)cc2)o1	none | 697 NFkB conf inactive
Cc1ccc2c(COC(=O)c3ccccc3Cl)cc(=O)oc2c1	none (no result: CHOP inhibitor)
Cc1ccc(-c2csc3ncnc(N4CCN(Cc5ccccc5)CC4)c23)cc1	none (no result: CHOP inhibitor)
Fc1cccc(C2NN=C(c3ccccc3)S2)c1 (centres undefined)	none | 697 NFkB conf inactive
O=C(c1ccc2c(=O)n(-c3ccccc3)c(=S)[nH]c2c1)N1CCCCC1	697 NFkB inh 38 | 697 NFkB conf inactive
CC(=O)c1cccc(S(=O)(=O)Nc2cc(C(F)(F)F)ccc2N2CCOCC2)c1	697 NFkB inh 39 (no result: CHOP inhibitor) | 697 NFkB conf 32
O=C(CCCN1C(=O)/C(=C/c2ccc3c(c2)OCO3)SC1=S)Nc1ccc(C(=O)O)cc1	697 NFkB inh 78 (no result: CHOP inhibitor) | 697 NFkB conf 78
COc1cc2c3c(c1)c(N=NC(N)=S)c(O)n3C(C)(C)C=C2C	697 NFkB inh 42 | 697 NFkB conf 42
O=C(O)CSc1ncnc2sc(-c3ccccc3)cc12	none
CCNc1nc(C)c2cc(Br)c(=O)n(CC)c2n1	697 NFkB inh 41 | 697 NFkB conf 40
CC(C)c1ccc(NC(=S)N2CCCC(c3ccc(F)cc3)=N2)cc1	none
CC(C)CN(C(=O)COC(=O)C12CC3CC(CC(C3)C1)C2)c1c(N)n(Cc2ccccc2)c(=O)[nH]c1=O	697 NFkB inh 50.4 (no result: CHOP inhibitor) | 697 NFkB conf 52.0
CCOC(=O)c1cc(NC(=O)c2ccc(C)cc2)c(=O)oc1C(F)(F)F	none
O=C(OC1CCN(c2ncc(C(F)(F)F)cc2Cl)CC1)c1ccc(Cl)cc1	none
Cc1ccccc1Cn1cc(NC(=O)c2cc(-c3ccco3)on2)cn1	697 NFkB inh 38 | 697 NFkB conf inactive
COC(=O)c1c(-c2ccc(N(C)C)cc2)sc2ccc(OC)cc12	697 NFkB inh 53.1 (no result: CHOP inhibitor) | 697 NFkB conf 61.5
COC(=O)c1[nH]c2ccc(C)cc2c1NC(=O)Nc1ccccc1OC	697 NFkB inh 36 | 697 NFkB conf 26
O=C(COC(=O)c1cnccn1)Nc1ncc(C(F)(F)F)cc1Cl	none (no result: CHOP inhibitor)
Clc1ccc(CSc2nnc(-c3c[nH]c4ccccc34)o2)cc1	none
CCCC(=O)Nc1ccc(C(=O)NNC(=O)c2cccc([N+](=O)[O-])c2)cc1	none
CC(C)[C@H](NC(=O)c1cccc(CN(Cc2ccccc2)C(=O)/C=C/c2ccccc2)c1)C(=O)O	none (no result: CHOP inhibitor)
CC(=O)Nc1cc(C(=O)N2CCCC2)ccc1Sc1ccc(C)cc1	697 NFkB inh 38 | 697 NFkB conf inactive
O=C(CSc1cccc2cccnc12)N1CCCC1	none
O=C(NCc1ccccc1)C1=C[C@H](C2CCCCC2)C[C@H](OCc2ccc(CO)cc2)O1	none | 697 NFkB conf inactive
